Screening data as filed in PubChem.
Compounds with a hit are over-represented: about 3% of the library has one in this group of screens.
XiGFP reactiv: reactivates the inactive X chromosome in mouse fibroblasts; actives 0.055% (n = 360,000); activation, % at 7.58 µM; XiGFP mouse fibroblasts, % GFP-positive cells imaging, 3 d; cells co-treated with 5-aza-dC sensitizer; scaled so ellipticine positive control = 100%;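 active = mean normalized replicate activation at least 10% and every replicate at or above 10%; inconclusive = only one of the two criteria met; inactive = mean below 10% and not all replicates reach 10%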;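 also: 0% = median of on-plate neutral control wells and 100% = ellipticine 6 µM median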
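Schedule: 3 d treatment, 15 min room-temperature fixation; system: 68-5-11 XiGFP fibroblast line; buffer or medium: DMEM plus 5-aza-dC sensitizer; control set: ellipticine 6 µM positive control; compound: one concentration, pinned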
MITF act: MITF TRPM1 promoter activation in melanoma cells. SK-MEL-5 TRPM1-promoter luciferase, 24 h; % of positive control, neutral wells = 0. activation, % at 12.5 µM. actives 0.75% (n = 300,000). AID 588334;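 active = mean activation of at least 80% with every replicate also reaching 80%; inconclusive = mean reaches 80% but some replicate falls short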;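 also: 0% = neutral control wells and 100% = parthenolide positive control wells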
CASP6 VEID inh: blocks human caspase-6 cleavage activity; purified caspase-6, Z-VEID-R110 cleavage fluorescence; P55212; inhibition, % at 12.5 µM; actives 0.53% (n = 350,000); AID 686996;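 active = mean inhibition across replicates at least about 35%, with every replicate also reaching that limit, limit read from the data; inconclusive = only one of the two criteria met; inactive = neither criterion met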;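 also: 0% = median of neutral control wells and 100% = no fluorescence left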
NSD2 HMT inh: NSD2 (human) methyltransferase inhibition. O96028. NSD2 peptide methylation, AlphaScreen, 120 min. inhibition, % at 12.5 µM. actives 0.54% (n = 310,000); in the data active = inhibition above about 50%
Wnt bcat act: Wnt/beta-catenin pathway activation. Wnt/beta-catenin reporter cell assay, activator, plate reader. activation, % at 9.35 µM. actives 1.2% (n = 300,000). AID 743398; in the data active = activation above about 30%, passing the limit was not always enough; inconclusive = no clear call, values can overlap the other calls;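 also: 0% = neutral control wells and 100% = positive control wells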
esBAF inh: inhibitors of esBAF chromatin remodeling in mouse ES cells; Bmi1-luciferase knock-in reporter, 24 h; 100% = twice the neutral-well signal; reporter increase, % at 12.5 µM; actives 2% (n = 350,000); AID 602393; in the data active = activation above about 40%; inconclusive = no clear call, values can overlap the other calls;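 also: 0% = median of the plate's neutral control wells and 100% = double that signal; a rise in the Bmi1 reporter signal indicates esBAF inhibition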
Starred values were filed as active, the others as inactive; ? = inconclusive; / = no result given.

SMILES | XiGFP reactiv | MITF act | CASP6 VEID inh | NSD2 HMT inh | Wnt bcat act | esBAF inh
COc1ccc2nc(NC(=O)c3ccc(F)cc3)sc2c1 | 0 | 68 | -3 | 1 | 23 | 55*
COc1cccc(S(=O)(=O)N2CCC3(CC2)CN[C@H](CO)c2[nH]c4cc(OC)ccc4c23)c1 | 0 | / | / | / | / | /
COc1ccc2cc(C(=O)c3ccccc3)c(=O)oc2c1 | / | 66 | / | -1 | / | 66*
CCCNC(=O)N1C[C@H](O)COC[C@H]2O[C@H](CC(=O)NCc3ccc(Cl)c(Cl)c3)CC[C@@H]21 | 0 | / | 0 | / | / | 6
O=C1NCCOCc2cn(nn2)CC[C@H]1Cc1ccc(F)cc1 | 0 | / | / | / | / | /
C[C@H]1CCCCO[C@@H](CN(C)C(=O)Cc2ccccc2)[C@@H](C)CN([C@@H](C)CO)C(=O)c2cc(NC(=O)c3ccncc3)ccc2O1 | 0 | / | 1 | / | / | /
Cc1cc(C)nc(NS(=O)(=O)c2ccc(Br)s2)c1 | 0 | / | 7 | / | 0 | -3
Cc1ccc(NC(=O)c2ccccc2F)c(NC(=O)c2ccccc2F)c1 | 0 | / | 3 | 0 | 26 | 58*
CC(=O)Nc1ccc(OCc2cccc([N+](=O)[O-])c2)cc1 | 0 | 6 | 0 | -2 | 59* | /
COc1cccc(-c2cn(CC[C@H]3CC[C@H](NC(C)=O)[C@@H](CO)O3)nn2)c1 | 0 | / | -1 | / | / | -1
Cc1cc(/C=C2\NC(=S)N(C)C2=O)ccc1N1CCCC1 | 5 | 50 | -1 | -6 | 53* | 65*
Cc1ccc(NC(=S)c2ccccc2)cc1 | 0 | 82* | / | 3 | ? | 68*
CS(=O)(=O)c1ccc(Nc2nc(C(N)COCc3ccccc3)cs2)cc1 (stereo not drawn) | 0 | / | 46* | 3 | -4 | -5
CC(SCc1ccccc1)C(=O)Nc1ccccc1 (stereo not drawn) | 0 | 5 | 3 | -2 | 37* | -1
N/C(=N\OC(=O)c1ccccc1Br)c1cccc([N+](=O)[O-])c1 | 0 | 65 | 8 | 3 | 43* | 3
COc1ccccc1NC(=O)Nc1ccc(C(=O)N2CCCCC2)cc1 | 10 | 111* | -1 | -1 | 15 | 37
C[C@@H]1CN([C@@H](C)CO)C(=O)Cc2cc(NC(=O)CCCN(C)C)ccc2O[C@H]1CN(C)S(=O)(=O)c1cccs1 | 0 | / | / | / | / | 2
NS(=O)(=O)c1ccc(CCNC(=O)CSc2nc3ccsc3c(=O)n2Cc2ccccn2)cc1 | 0 | / | -4 | -1 | 36* | 20
CC(C)N(C(=O)Nc1ccc2nsnc2c1)C(C)C | 0 | / | 100* | 104* | -2 | /
CCOc1ccc(C(=O)N2CCc3ccccc32)cc1 | 0 | / | -1 | 0 | -1 | 50*
Cc1ccc(S(=O)(=O)N[C@@H]2C=C[C@H](CC(=O)O)O[C@H]2CO)cc1 | 0 | / | -2 | / | / | 2
COc1ccc(C#Cc2cnc3c(c2)C(=O)N([C@H](C)CO)C[C@@H](C)[C@H](CN(C)C(C)=O)O3)cc1 | -1 | / | 0 | / | / | -4
O=C1Nc2ccccc2C1(O)c1ccccc1O (stereo not drawn) | 0 | -2 | 6 | 1 | 1 | -1
CC1Oc2ccccc2C=C1/C=N/NC(=O)c1ccccc1 (stereo not drawn) | 0 | 89* | / | -4 | 37* | /
CON(C)C(=O)/C=C/c1ccc([B-](F)(F)F)cc1 | 0 | 21 | 2 | / | 7 | 47*
SMILES | XiGFP reactiv | MITF act | CASP6 VEID inh | NSD2 HMT inh | Wnt bcat act | esBAF inh
O=C(CSc1ccccc1)Nc1ccc2sccc2c1 | 1 | 44 | -1 | -5 | 11 | 10
Cc1ccc(-c2nnc(-c3cccnc3)o2)cc1 | 0 | ? | -2 | 1 | 27 | 20
Cc1ccc(C(=O)CSc2nnc3n2CCCCC3)s1 | 0 | 46 | 1 | 1 | 22 | 65*
CSc1ccc(C(=O)N2CCc3ccc(NC(=O)c4ccccn4)cc3C2)cc1 | 0 | 36 | -1 | 1 | 14 | 20
C[C@@H]1CN([C@@H](C)CO)C(=O)c2cc(NC(=O)Nc3ccc4c(c3)OCO4)ccc2O[C@@H]1CN(C)Cc1ccccc1 | 0 | / | 1 | / | / | 7
C[C@H](CO)N1C[C@H](C)[C@H](CN(C)S(=O)(=O)c2ccc(Cl)cc2)OCCCC[C@H](C)Oc2ccc(NS(=O)(=O)c3ccccc3)cc2C1=O | 0 | / | 0 | / | / | 1
COCCn1c(SCC(=O)Nc2ccccc2OC)nnc1-c1ccco1 | 0 | -20 | -2 | -4 | 0 | 0
N#Cc1cccc(-c2ccc(C3[C@@H]4CN(C(=O)C5CC5)C[C@H]3N4)cc2)c1 (stereo partly drawn) | 0 | / | -2 | / | / | /
C[C@H]1CN([C@@H](C)CO)C(=O)c2cccc(NC(=O)Nc3ccc4c(c3)OCO4)c2O[C@H]1CN(C)C(=O)Nc1cccc2ccccc12 | 1 | / | -1 | / | / | -7
Cc1onc(NC(=O)NC(=O)c2c(F)cccc2Cl)c1Br | 1 | 5 | 76* | -2 | -2 | -8
C[C@H]1CN(C)C(=O)c2cccc(NS(C)(=O)=O)c2O[C@H]1CN(C)S(C)(=O)=O | 0 | / | / | / | / | /
Cn1ccnc1SCC(=O)c1c[nH]c2ccccc12 | 0 | 14 | 0 | -3 | 55* | 32
CCN(Cc1cnn(C)c1)C(=O)c1cc(COc2ccc3c(c2)CCCC3)on1 | 1 | 55 | 4 | 0 | 12 | 46*
Cc1ccc(NS(=O)(=O)c2ccc(Br)s2)nc1 | 0 | -1 | 37* | 0 | -1 | /
O=C(c1cc2cc(Br)ccc2o1)N1CCCC1 | 0 | 16 | -3 | 1 | 7 | 39*
NC(=O)/C(=C\c1ccco1)NC(=O)c1ccco1 | 0 | / | 6 | 3 | -2 | 1
Cc1cc(C)n(CCCNC(=O)c2cc(COc3ccc(C)c(C)c3)on2)n1 | 0 | 6 | 2 | -1 | -1 | 9
Cc1noc(C)c1NC(=O)Nc1ccc2c(c1)CC(=O)N([C@@H](C)CO)C[C@H](C)[C@@H](CN(C)S(=O)(=O)c1cn(C)cn1)O2 | -1 | / | / | / | / | 0
O=C1Nc2ccc(C(=O)O)c(O)c2C1=O | 0 | 5 | 40* | 4 | -1 | 3
Cc1ccsc1C(=O)Nc1nnc(-c2ccco2)o1 | / | / | / | -2 | / | 43*
CCOc1ccc2nc(SCC3CC3(Cl)Cl)[nH]c2c1 (stereo not drawn) | 0 | / | 6 | -5 | 35* | /
C[C@@H]1CN([C@@H](C)CO)C(=O)c2cc(NC(=O)NC3CCCCC3)ccc2O[C@@H](C)CCCCO[C@@H]1CN(C)S(=O)(=O)c1ccc(F)cc1 | 0 | / | 0 | / | / | 0
CCOC(=O)c1c(C)[nH]c(N=Nc2cccc(OC)c2)c1C | 0 | 130* | -2 | / | 45* | 66*
COc1cc(/C=N/NC(=O)CC2(C)OCCCO2)ccc1OCc1ccccc1 | 0 | -1 | / | 1 | / | 42*
C[C@@H]1CN(C)C(=O)Cc2cc(N)ccc2O[C@H]1CN(C)C | 0 | / | / | / | / | /
